Measured values from ChEMBL document CHEMBL3351600, “Sulfur, selenium and tellurium pseudopeptides: synthesis and biological evaluation” (Bioorg Med Chem, 2014).

Legend:
[1] = test system: NCI-H23; assay: Growth inhibition of human NCI-H23 cells after 48 hrs; assay type: functional; settings: NCI-H23, 48 h
In short: (§1)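 NCI-60 human tumour cell line panel screen run at the US National Cancer Institute under its standard cytotoxicity protocol. It covers leukaemia, NSCLC, colon, CNS, melanoma, ovarian, renal, prostate and breast lines. An initial single-dose test was followed by five-dose testing with 48 h compound exposure.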

[2] = Growth inhibition of human OVCAR8 cells after 48 hrs; assay type: functional; settings: OVCAR-8, 48 h; in short: as §1
[3] = test system: NCI-H226; assay: Growth inhibition of human NCI-H226 cells after 48 hrs; assay type: functional; settings: NCI-H226, 48 h; in short: as §1
[4] = Growth inhibition of human HCC2998 cells after 48 hrs; assay type: functional; settings: HCC 2998, 48 h; in short: as §1
[5] = Growth inhibition of human HCT116 cells after 48 hrs; assay type: functional; settings: HCT-116, 48 h; in short: as §1
[6] = test system: 786-0; assay: Growth inhibition of human 786-0 cells after 48 hrs; assay type: functional; settings: 786-0, 48 h; in short: as §1
[7] = Growth inhibition of human UACC62 cells after 48 hrs; assay type: functional; settings: UACC-62, 48 h
In short: (§2)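 Run by the NCI 58-cell-line screen under its standard cytotoxicity protocol. Compounds were first tested at a single dose, then at five doses. Cells were exposed to compound for 48 h.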

[8] = Octanol-water partition coefficient, log P of the compound by HPLC analysis; assay type: physicochemical
In short: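 Lipophilicity was measured by reversed-phase HPLC on a Nucleosil C18 column with isocratic water/methanol (3:1) at 0.5 ml/min and UV detection at 230 and 245 nm. Dead time was set with thiourea (t0 0.728 min). Retention factor was k = (tR − t0)/t0, and log P came from a calibration against at least six reference compounds.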

[9] = test system: SK-MEL-5; assay: Growth inhibition of human SK-MEL-5 cells after 48 hrs; assay type: functional; settings: SK-MEL-5, 48 h; in short: as §2
[10] = test system: Escherichia coli; assay: Antimicrobial activity against Escherichia coli tolC assessed as inhibition at 20 ug/6 mm disk after 1 to 2 days by agar diffusion assay; assay type: functional
In short: (§3)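 Standard agar diffusion: 6-mm paper disks loaded with 20 µg of compound were placed on inoculated plates. Inhibition-zone diameter (mm) was read after 1 and 2 days of growth.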

[11] = test system: SK-MEL-28; assay: Growth inhibition of human SK-MEL-28 cells after 48 hrs; assay type: functional; settings: SK-MEL-28, 48 h; in short: as §1
[12] = Growth inhibition of human UO31 cells after 48 hrs; assay type: functional; settings: UO-31, 48 h; in short: as §2
[13] = test system: SNB-75; assay: Growth inhibition of human SNB75 cells after 48 hrs; assay type: functional; settings: SNB-75, 48 h; in short: as §2
[14] = test system: SK-OV-3; assay: Growth inhibition of human SKOV3 cells after 48 hrs; assay type: functional; settings: SK-OV-3, 48 h; in short: as §2
[15] = test system: SW-620; assay: Growth inhibition of human SW620 cells after 48 hrs; assay type: functional; settings: SW-620, 48 h; in short: as §2
[16] = Growth inhibition of human RPMI8226 cells after 48 hrs; assay type: functional; settings: RPMI-8226, 48 h; in short: as §1
[17] = Growth inhibition of human OVCAR4 cells after 48 hrs; assay type: functional; settings: OVCAR-4, 48 h; in short: as §1
[18] = test system: Staphylococcus aureus; assay: Antimicrobial activity against Staphylococcus aureus assessed as inhibition at 20 ug/6 mm disk after 1 to 2 days by agar diffusion assay; assay type: functional; in short: as §3
[19] = test system: CAKI-1; assay: Growth inhibition of human CAKI-1 cells after 48 hrs; assay type: functional; settings: CAKI-1, 48 h; in short: as §1
[20] = test system: Malme-3M; assay: Growth inhibition of human MALME-3M cells after 48 hrs; assay type: functional; in short: as §1
[21] = test system: A549; assay: Growth inhibition of human A549/ATCC cells after 48 hrs; assay type: functional; settings: A549, 48 h; in short: as §1
[22] = test system: SNB-19; assay: Growth inhibition of human SNB19 cells after 48 hrs; assay type: functional; settings: SNB-19, 48 h; in short: as §2
[23] = Growth inhibition of human LOXIMVI cells after 48 hrs; assay type: functional; settings: LOX IMVI; in short: as §1
[24] = Growth inhibition of human COLO205 cells after 48 hrs; assay type: functional; settings: COLO 205, 48 h; in short: as §1
[25] = test system: Saccharomyces cerevisiae; assay: Antimicrobial activity against Saccharomyces cerevisiae assessed as inhibition at 20 ug/6 mm disk after 1 to 2 days by agar diffusion assay; assay type: functional; in short: as §3
[26] = test system: SF-268; assay: Growth inhibition of human SF268 cells after 48 hrs; assay type: functional; settings: SF-268, 48 h; in short: as §1
[27] = test system: HL-60(TB); assay: Growth inhibition of human HL-60(TB) cells after 48 hrs; assay type: functional; settings: HL-60, 48 h; in short: as §1
[28] = test system: HOP-62; assay: Growth inhibition of human HOP62 cells after 48 hrs; assay type: functional; settings: HOP-62, 48 h; in short: as §1
[29] = Growth inhibition of human Hs 578T cells after 48 hrs; assay type: functional; in short: as §1
[30] = test system: DU-145; assay: Growth inhibition of human DU145 cells after 48 hrs; assay type: functional; settings: DU-145, 48 h; in short: as §1
[31] = test system: NCI-H460; assay: Growth inhibition of human NCI-H460 cells after 48 hrs; assay type: functional; settings: NCI-H460, 48 h; in short: as §1
[32] = test system: NCI-H322M; assay: Growth inhibition of human NCI-H322M cells after 48 hrs; assay type: functional; in short: as §1
[33] = read-out: pLC50 (the source's name) (converted)

Work on `COc1ccc(N(CC(=O)NCCC[Te]c2ccccc2)C(=O)CNC(=O)OC(C)(C)C)cc1` yielded a GI50 [1] of 2.51 µM, a CC50 [1, 33] of over 100 µM and a TGI ([1]; read-out: pTGI (converted)) of 6.61 µM. For the same molecule, the GI50 [2] was 2.4 µM, the LC50 [2] was over 100 µM and the TGI ([2]; read-out: pTGI (converted)) was 6.92 µM. It also gave a GI50 [3] of 2.29 µM, a CC50 [3, 33] of 79.4 µM and a TGI ([3]; read-out: pTGI (converted)) of 5.37 µM. It also gave a GI50 [4] of 2.57 µM, a CC50 [4, 33] of 27.5 µM and a TGI ([4]; read-out: pTGI (converted)) of 6.61 µM. For the same molecule, the GI50 [5] was 2.09 µM, the CC50 [5, 33] was 49 µM and the TGI ([5]; read-out: pTGI (converted)) was 6.46 µM. For the same molecule, the GI50 [6] was 3.72 µM, the LC50 [6] was 56.2 µM and the TGI ([6]; read-out: pTGI (converted)) was 12.9 µM. The GI50 [7] was 1.66 µM, the CC50 [7, 33] was 8.71 µM and the TGI ([7]; read-out: pTGI (converted)) was 3.8 µM. For the same molecule, the logP [8] was 4.2, the GI50 [9] was 3.16 µM and the CC50 [9, 33] was 34.7 µM. For the same molecule, the TGI ([9]; read-out: pTGI (converted)) was 9.12 µM, the “diameter of the inhibition zone (DIZ)” value [10] was 12 mm and the GI50 [11] was 3.09 µM. It also gave a CC50 [11, 33] of 36.3 µM, a TGI ([11]; read-out: pTGI (converted)) of 10 µM and a GI50 [12] of 2.4 µM. It also gave an LC50 [12] of over 100 µM, a TGI ([12]; read-out: pTGI (converted)) of 9.12 µM and a GI50 [13] of 6.61 µM. The CC50 [13, 33] was 36.3 µM, the TGI ([13]; read-out: pTGI (converted)) was 7.41 µM and the GI50 [14] was 2.34 µM. The CC50 [14, 33] was 10 µM, the TGI ([14]; read-out: pTGI (converted)) was 4.79 µM and the GI50 [15] was 3.47 µM. For the same molecule, the CC50 [15, 33] was over 100 µM, the TGI ([15]; read-out: pTGI (converted)) was 14.5 µM and the GI50 [16] was 2.4 µM. For the same molecule, the CC50 [16, 33] was over 100 µM, the TGI ([16]; read-out: pTGI (converted)) was 7.24 µM and the GI50 [17] was 22.4 µM. For the same molecule, the LC50 [17] was over 100 µM, the TGI ([17]; read-out: pTGI (converted)) was over 100 µM and the “diameter of the inhibition zone (DIZ)” value [18] was 10 mm. The GI50 [19] was 2.09 µM, the LC50 [19] was over 100 µM and the TGI ([19]; read-out: pTGI (converted)) was 5.62 µM. For the same molecule, the GI50 [20] was 15.8 µM, the CC50 [20, 33] was 69.2 µM and the TGI ([20]; read-out: pTGI (converted)) was 33.1 µM. It also gave a GI50 [21] of 0.525 µM, a CC50 [21, 33] of 6.76 µM and a TGI ([21]; read-out: pTGI (converted)) of 2.19 µM. For the same molecule, the GI50 [22] was 8.71 µM, the CC50 [22, 33] was over 100 µM and the TGI ([22]; read-out: pTGI (converted)) was 9.55 µM. For the same molecule, the GI50 [23] was 2.34 µM, the LC50 [23] was 34.7 µM and the TGI ([23]; read-out: pTGI (converted)) was 5.75 µM. The GI50 [24] was 2 µM, the CC50 [24, 33] was 7.24 µM and the TGI ([24]; read-out: pTGI (converted)) was 3.8 µM. For the same molecule, the “diameter of the inhibition zone (DIZ)” value [25] was 0 mm, the GI50 [26] was 2.69 µM and the CC50 [26, 33] was 100 µM. For the same molecule, the TGI ([26]; read-out: pTGI (converted)) was 7.59 µM, the GI50 [27] was 2.09 µM and the CC50 [27, 33] was over 100 µM. It also gave a TGI ([27]; read-out: pTGI (converted)) of 5.62 µM, a GI50 [28] of 2.19 µM and a CC50 [28, 33] of 11 µM. It also gave a TGI ([28]; read-out: pTGI (converted)) of 4.68 µM, a GI50 [29] of 2.75 µM and an LC50 [29] of over 100 µM. It also gave a TGI ([29]; read-out: pTGI (converted)) of 7.24 µM, a GI50 [30] of 2.88 µM and an LC50 [30] of 30.9 µM. It also gave a TGI ([30]; read-out: pTGI (converted)) of 7.59 µM, a GI50 [31] of 0.447 µM and a CC50 [31, 33] of 7.59 µM. For the same molecule, the TGI ([31]; read-out: pTGI (converted)) was 1.86 µM, the GI50 [32] was 2.29 µM and the CC50 [32, 33] was over 100 µM. For the same molecule, the TGI ([32]; read-out: pTGI (converted)) was 6.61 µM.
